Read-outs that look alike come from different tables or passages of the source.
Tests used:
[1] = Weight gains, feed and water consumption of gavaged rats; format: in vivo, rat
Summary of the method: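 Rats were housed singly at 18–26 °C, 40–70% RH and 12 h light/dark, with feed and water ad libitum. They were gavaged for 10 days from GD10 with vehicle (1% CMC-Na) or 1000 mg/kg BW/day test compound. Fluid intake was measured every 3 days and feed every 7 days. For dams, adjusted gain = GD20 body weight minus gravid uterus weight and GD10 weight.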

[2] = Body weight and organ weights standardized to body weight; format: in vivo, rat; conditions: 1000 mg/kg BW/day; for Paired kidney weight standardized to body weight (% ± SEM): group mean
pregnant rats [3] = test: Reproductive indices at necropsy; format: in vivo, rat; conditions: dams
Summary of the method: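 Time-pregnant rats were gavaged daily for 10 days from GD10 with 1% CMC-Na or 1000 mg/kg BW/day test compound. At necropsy the gravid uterus was removed whole and weighed, and corpora lutea, implants, and early and late deaths were recorded. Groups were compared against both control and the other triazine group.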

fetuses = test: Fetal data; format: in vivo, rat; conditions: dams, 1000 mg/kg BW/day, GD20
Summary of the method: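 Dams were dosed by gavage (1000 mg/kg BW/day or 1% CMC-Na vehicle) for 10 days from GD10. At GD20 necropsy, the gravid uterus was removed whole and weighed. Each viable fetus was recorded for uterine position, sex, weight, crown-rump length and external abnormalities. Runts were defined as below 70% of the control litter average weight by gender.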

kidney = test: Kidney wet-mount analysis for renal crystals; format: in vivo, rat
Summary of the method: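 After 10 days of gavage at 1000 mg/kg BW/day, a thin fresh renal slice spanning cortex and medulla was weighed. It was compressed between two slides with a coverslip and examined fresh by light microscopy. Crystals were ranked on a subjective 0–5 scale; some views used polarised light.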

[4] = Serum chemistry, renal function; format: in vivo, rat; conditions: for Blood urea nitrogen (mean ± SEM) / Creatinine (mean ± SEM) / Uric acid (mean ± SEM): serum
Summary of the method: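 Serum was taken from pregnant and non-pregnant rats after 10 days of gavage with vehicle or 1000 mg/kg BW/day test compound. Samples were brought to room temperature. BUN, creatinine and uric acid were measured on a benchtop veterinary chemistry analyser. Results were compared with control and the other treated group.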

[5] = Serum triazine analysis by LC-MS/MS; format: in vivo; conditions: pregnant female rats, individual rat; label = dose group; LOD 0.4 μg/mL
Summary of the method: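 Serum was collected from each rat after 10 daily gavages of 1000 mg/kg BW/day test compound or vehicle. Melamine and cyanuric acid were quantified by a previously published LC-MS/MS method, validated with pre-spiked serum samples at several fortification levels. Natural-log serum concentrations were compared between pregnant and non-pregnant rats by two-sided t-test (p ≤ 0.05).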

[6] = Amniotic fluid triazine analysis by LC-MS/MS; format: in vivo, rat; conditions: pregnant female rats, pooled by dam; label = dose group; LOD 0.4 μg/mL
Summary of the method: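 Amniotic fluid came from GD20 dams gavaged for 10 days with vehicle or 1000 mg/kg BW/day test compound. Melamine and cyanuric acid were measured by a previously published LC-MS/MS method, validated with pre-spiked amniotic fluid. Serum-to-amniotic fluid Pearson correlations were run only on rats with both samples (p ≤ 0.05).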

[7] = Formalin, ethanol and freezing effects on renal crystals; design: species or system rat
Summary of the method: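 Fresh kidney wet-mounts with crystal rank 4–5 were flooded with 10% neutral buffered formalin and photographed repeatedly. Times were 0, 1, 2, 3 and 24 h for melamine-exposed kidney and 0, 10, 20, 30 min and 1 h for cyanuric acid-exposed kidney. Sections in 100% ethanol were checked daily for up to 6 days. Frozen tissue, either freeze–thawed or held at −70 °C, was cut into 6 μm cryosections, unstained or unfixed H&E.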

kidney and bladder = test: Histopathology of kidney and bladder; format: in vivo, rat
rats = test: Clinical observations and survival; format: in vivo, rat; conditions: 1000 mg/kg BW/day
Summary of the method: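 Female rats, time-pregnant or non-pregnant, were weight-stratified and randomised from GD10. They were gavaged each morning for 10 days with 1% CMC-Na vehicle or 1000 mg/kg BW/day test compound at 1 mL/100 g (n = 11/group; pregnant high-triazine group n = 13). Observations were made at least twice on day 1, then at least daily, covering skin, fur, eyes, mucosa, autonomic/CNS signs and behaviour. Animals removed early were counted as deaths.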

[8] = oral, female rats; ref Jacob et al., 2012; cited from earlier work
ABCB1 = conditions: MDCK cells; ref Partanen et al. (2012); cited from earlier work
ABCC2 = conditions: MDCK cells; ref Partanen et al. (2012); cited from earlier work
ABCG2 = conditions: MDCK cells; ref Partanen et al. (2012); cited from earlier work
[9] = pregnant rats, ref Jingbin et al. (2010), cited from earlier work
pregnant rats [10] = conditions: F344 rats, MEL in feed; ref Melnick et al. (1984); cited from earlier work
[11] = not pregnant rats, 1000 mg/kg BW/day
[12] = pregnant rats, 1000 mg/kg BW/day
[13] = 1000 mg/kg BW/day, necropsy GD20
[14] = kidney, H&E, pregnant and non-pregnant

Compound: Nc1nc(N)nc(N)n1 [MEL, melamine]
- Total feed consumption (g ± SEM) [1, 11]: 112.3 ± 9.2^^ g
- Total water consumption (g ± SEM) [1, 11]: 295.1 ± 21.9 g
- Total bw gain (g ± SEM) ([1]; not pregnant rats, 1000 mg/kg BW/day gavage 10 days, brackets indicate negative): (9.1) ± 6.5^^ g
- Total feed consumption (g ± SEM) [1, 12]: 122.2 ± 11.0^^ g
- Total water consumption (g ± SEM) [1, 12]: 391.8 ± 43.6 g
- Total bw gain (g ± SEM) ([1]; pregnant rats, 1000 mg/kg BW/day gavage GD10-20): 5.7 ± 14.9^^ g
- Adjusted weight gain (g ± SEM) ([1]; pregnant rats, GD20 body weight minus gravid uterus weight and GD10 weight, brackets indicate negative, 1000 mg/kg BW/day): (32.0) ± 14.6^^ g
- GD20 Body weight (g ± SEM) ([2]; not pregnant rats): 211.3 ± 6.3 g
- Heart weight standardized to body weight (% ± SEM) ([2]; not pregnant rats): 0.43 ± 0.02 %
- Left kidney weight standardized to body weight (% ± SEM) ([2]; not pregnant rats): 0.65 ± 0.06%
- Liver weight standardized to body weight (% ± SEM) ([2]; not pregnant rats): 3.70 ± 0.14%
- Right kidney weight standardized to body weight (% ± SEM) ([2]; not pregnant rats): 0.68 ± 0.08^^ %
- Spleen weight standardized to body weight (% ± SEM) ([2]; not pregnant rats): 0.26 ± 0.02%
- Paired kidney weight standardized to body weight (% ± SEM) ([2]; not pregnant rats): 1.33 ± 0.13^^ %
- GD20 Body weight (g ± SEM) ([2]; pregnant rats): 247.6 ± 11.5 g
- Heart weight standardized to body weight (% ± SEM) ([2]; pregnant rats): 0.37 ± 0.03^^ %
- Left kidney weight standardized to body weight (% ± SEM) ([2]; pregnant rats): 0.52 ± 0.05%
- Liver weight standardized to body weight (% ± SEM) ([2]; pregnant rats): 3.64 ± 0.08%
- Right kidney weight standardized to body weight (% ± SEM) ([2]; pregnant rats): 0.56 ± 0.05^^ %
- Spleen weight standardized to body weight (% ± SEM) ([2]; pregnant rats): 0.16 ± 0.03%
- Paired kidney weight standardized to body weight (% ± SEM) ([2]; pregnant rats): 1.09 ± 0.10^^ %
- No. corpea lutea (mean ± SEM) (pregnant rats [3]; 1000 mg/kg BW/day gavage GD10-20, necropsy GD20): 15.1 ± 0.4
- Early and late deaths (mean% of implants ± SEM) (pregnant rats [3]; [13]): 60.3 ± 14.2^^ % of implants
- Early deaths (mean% of implants ± SEM) (pregnant rats [3]; [13]): 28.8 ± 12.5^@ % of implants
- Implant efficiency (mean% ± SEM) (pregnant rats [3]; [13]): 88.0 ± 3.6%
- Late deaths (mean% of implants ± SEM) (pregnant rats [3]; [13]): 31.6 ± 13.1 % of implants
- No. fetuses alive (mean ± SEM) (pregnant rats [3]; [13]): 5.5 ± 2.0
- No. implants (mean ± SEM) (pregnant rats [3]; [13]): 13.3 ± 0.6
- Percent alive both genders (mean% ± SEM) (pregnant rats [3]; [13]): 39.7 ± 14.2%
- Percent live females (mean% ± SEM) (pregnant rats [3]; [13]): 40.7 ± 3.8%
- Average crown rump length (mean cm ± SEM) (fetuses): 3.62 ± 0.23^^ cm
- Average fetal body weight (g ± SEM) (fetuses): 2.85 ± 0.48^^ g
- Litter size (mean ± SEM) (fetuses): 5.5 ± 2.0^^
- Number of rats with non-pigmented pyramidal uroliths adjacent to the papilla (kidney; 1000 mg/kg BW/day): 4
- Treated rats that developed renal crystals (percent) (kidney; pregnant and non-pregnant combined, MEL n = 24, CYA n = 22, wet-mount): 96%
- Number of treated rats that developed renal crystals (kidney; pregnant and non-pregnant combined, MEL of 24, CYA of 22, wet-mount): 23
- Effect on uric acid serum levels versus control rats ([4]; 1000 mg/kg BW/day): did not appear to have an effect
- Blood urea nitrogen (mean ± SEM) [4, 11]: 62.45 ± 17.32^^ mg/dL
- Creatinine (mean ± SEM) [4, 11]: 1.28 ± 0.27^^ mg/dL
- Uric acid (mean ± SEM) [4, 11]: 4.18 ± 0.29 mg/dL
- Mean creatinine of all treated rats ([4]; pregnant and non-pregnant pooled): 1.4 mg/dL
- Mean BUN of all treated rats ([4]; pregnant and non-pregnant pooled, all but one had crystals): 69 mg/dL
- BUN and creatinine levels, elevation over control and CYA group levels ([4]; pregnant and non-pregnant rats): 2–4 times
- Blood urea nitrogen (mean ± SEM) [4, 12]: 78.25 ± 18.41^^ mg/dL
- Creatinine (mean ± SEM) [4, 12]: 1.45 ± 0.22^^ mg/dL
- Uric acid (mean ± SEM) [4, 12]: 3.45 ± 0.12 mg/dL
- CYA concentration, Serum [5]: <LOD
- CYA concentration, Amniotic Fluid [6]: <LOD
- Stability of crystals to freeze–thaw cycles ([7]; frozen kidney tissue, CYA stable if held at −70 °C): able to withstand freeze–thaw cycles
- Period over which crystals progressively dissolve in 100% ethanol ([7]; kidney wet-mount sections): 6 days
- Time within which crystal presence was greatly reduced in formalin ([7]; kidney wet-mount sections): ≤ 2 h
- Number of rats with epithelial necrosis in the bladder (kidney and bladder; MEL: pregnant rats, minimal to marked, CYA: 1 pregnant, 2 non-pregnant, mild): 3
- Rats with tubular dilation (kidney and bladder; [14]): 92%
- Rats with tubular necrosis (kidney and bladder; [14]): 100%
- Animals removed from the study early (rats; non-pregnant rats (n = 11)): 1
- Maternal health during 10 day dosing period (rats; pregnant and non-pregnant rats): lost condition
- Animals removed from the study early (rats; pregnant rats (n = 13)): 7
- Area under the curve (AUC) [8]: 1992 ng·h/mL
- Half-life [8]: 1.92 h
- Substrate for ABC transporter ABCB1 (ABCB1): not a substrate
- Substrate for ABC transporter ABCC2 (ABCC2): not a substrate
- Substrate for ABC transporter ABCG2 (ABCG2): not a substrate
- Detection of melamine in amniotic fluid ([9]; 40 mg/kg BW GD13 to GD20): did not detect
- Detection of melamine in amniotic fluid ([9]; 400 mg/kg BW): detected
- Amniotic fluid concentration as percent of maternal serum [9]: approximately 17%
- Microscopically-observed pathology in the ovaries or uteri (pregnant rats [10]): did not report any microscopically-observed pathology

— publication PMC11421684 (Food and chemical toxicology : an international journal …, 2014)
